The text below walks through data of ChEMBL document CHEMBL1125103, “Structure-activity relationships for metal-labeled blood flow tracers: comparison of keto aldehyde bis(thiosemicarbazonato)copper(II) derivatives” (J Med Chem, 1990).

In general, logP refers to a log measure of how a compound divides between an organic and an aqueous phase. A higher logP goes with a more lipophilic compound.

A short description of data set [1]: Partition coefficient (logP). It is filed as physicochemical. Particulars: octanol/water. In a few lines: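 1-Octanol (1 mL) and isotonic Tris buffer pH 7.0 (1 mL) vortexed with 1–5 μL of the 67Cu-labeled aqueous complex, then centrifuged at >1200g for 5 min. Both phases were gamma counted in a window on the 185 keV peak. P = counts per g octanol / counts per g water. The octanol phase was re-extracted; the value is from the second and third extractions, mean of six measurements.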

The species entered for data set [2] is Rattus norvegicus. The data set can be described thus: Myocardial levels of tracer copper in rats 1 min after injection into the femoral vein. It counts as functional, organism-based. The settings on record: Myocardium. The procedure, abridged: (§1)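 Copper-67 bis(thiosemicarbazone) complex, 0.2 mL (1–3 μCi) in 5–10% ethanol, injected with a 27-gauge needle into the exposed femoral vein of ether-anesthetized Sprague-Dawley rats (generally 175–225 g). Dose was set by weighing the syringe. Rats were killed by decapitation; organs were excised, blotted and weighed, and counted for 67Cu by gamma counting against a diluted standard dose. Values are percent injected dose per organ, with blood volume taken as 7% of body mass. Generally four rats per time point; mean ± SD.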

The species named for data set [3] is Rattus norvegicus. Kind of data set: Myocardial levels of tracer copper in rats 2 hr after injection into the femoral vein. The settings on record: Myocardium. It is filed as functional, organism-based. In a few lines: as §1
For data set [4], the species on record is Rattus norvegicus. The data set can be described thus: Kidney levels of tracer copper in rats 2 hr after injection into the femoral vein. It counts as functional, organism-based. The procedure, abridged: as §1
The species entered for data set [5] is Rattus norvegicus. Kind of data set: Liver levels of tracer copper in rats 1 min after injection into the femoral vein. It counts as functional, organism-based. The procedure, abridged:
as §1

The species named for data set [6] is Rattus norvegicus. Kind of data set: Pulmonary levels of tracer copper in rats 1 min after injection into the femoral vein. It is filed as functional, organism-based. In a few lines:
as §1

The species entered for data set [7] is Rattus norvegicus. Kind of data set: Pulmonary levels of tracer copper in rats 2 hr after injection into the femoral vein. It is filed as functional, organism-based. The procedure, abridged:
as §1

The species named for data set [8] is Rattus norvegicus. The data set can be described thus: Pulmonary levels of tracer copper in rats 5 min after injection into the femoral vein. It counts as functional, organism-based. The procedure, abridged: as §1
The species named for data set [9] is Rattus norvegicus. Kind of data set: Liver levels of tracer copper in rats 5 min after injection into the femoral vein. It is filed as functional, organism-based. The procedure, abridged: as §1
Data set [10] is filed under the species Rattus norvegicus. Kind of data set: Liver levels of tracer copper in rats 2 hr after injection into the femoral vein. It is filed as functional, organism-based. The procedure, abridged: as §1
Data set [11] is filed under the species Rattus norvegicus. The data set can be described thus: (§2) Blood levels of tracer copper in rats 5 min after injection into the femoral vein. It counts as functional, organism-based. In a few lines:
as §1

The species entered for data set [12] is Rattus norvegicus. Kind of data set: Blood levels of tracer copper in rats 1 min after injection into the femoral vein. It is filed as functional, organism-based. In a few lines:
as §1

Data set [13] is filed under the species Rattus norvegicus. The data set can be described thus: Blood levels of tracer copper in rats 2 hr after injection into the femoral vein. It is filed as functional, organism-based. The procedure, abridged:
as §1

The species entered for data set [14] is Rattus norvegicus. The description is as §2. It is filed as functional, organism-based. In a few lines: as §1
The source holds these as a separate data set.

For data set [15], the species on record is Rattus norvegicus. Kind of data set: Brain levels of tracer copper in rats 1 min after injection into the femoral vein. It counts as functional, organism-based. In a few lines:
as §1

Data set [16] is filed under the species Rattus norvegicus. The data set can be described thus: Brain levels of tracer copper in rats 2 hr after injection into the femoral vein. It is filed as functional, organism-based. The procedure, abridged:
as §1

The species named for data set [17] is Rattus norvegicus. Kind of data set: Brain levels of tracer copper in rats 5 min after injection into the femoral vein. It is filed as functional, organism-based. In a few lines: as §1
Data set [18] is filed under the species Rattus norvegicus. The data set can be described thus: Kidney levels of tracer copper in rats 1 min after injection into the femoral vein. It counts as functional, organism-based. The procedure, abridged:
as §1

For data set [19], the species on record is Rattus norvegicus. The data set can be described thus: Myocardial levels of tracer copper in rats 5 min after injection into the femoral vein. It counts as functional, organism-based. The settings on record: Myocardium. In a few lines: as §1
The species named for data set [20] is Rattus norvegicus. Kind of data set: Kidney levels of tracer copper in rats 5 min after injection into the femoral vein. It is filed as functional, organism-based. The procedure, abridged: as §1

In [1], “Propyl glyoxal bis(thiosemicarbazone)(67Cu-n-PrTS) [listing 1 of 2 here]” displayed a logP of 1.78.
Consider “Propyl glyoxal bis(thiosemicarbazone)(67Cu-n-PrTS) [listing 2 of 2 here]”, for which the Injected dose in the data set listed under Rattus norvegicus [2] came out at 3.9%; in the data set filed under Rattus norvegicus [3], 3.5%; in the data set listed under Rattus norvegicus [4], 3.6%; in the data set listed under Rattus norvegicus [5] it was 11.5%; in the data set listed under Rattus norvegicus [6] it was 13.1%; in the data set listed under Rattus norvegicus [7] it was 5.2%. Further, the Injected dose in the data set filed under Rattus norvegicus [8] is 9.6%; in the data set listed under Rattus norvegicus [9] it was 13.7%; in the data set filed under Rattus norvegicus [10], 17.3%; in the data set filed under Rattus norvegicus [11], 8.9%; in the data set filed under Rattus norvegicus [12], 15.2%; in the data set filed under Rattus norvegicus [13], 8.5%. Further, the Injected dose is 8.9% in the data set listed under Rattus norvegicus [14]; 1.45% in the data set listed under Rattus norvegicus [15]; 1.79% in the data set filed under Rattus norvegicus [16]; 1.27% in the data set filed under Rattus norvegicus [17]; 2.8% in the data set listed under Rattus norvegicus [18]; 3% in the data set listed under Rattus norvegicus [19]. The substance further showed an Injected dose in the data set filed under Rattus norvegicus [20] of 2.8%.
